Data from ChEMBL document CHEMBL1649286, “ACHN-490, a neoglycoside with potent in vitro activity against multidrug-resistant Klebsiella pneumoniae isolates” (2009).
Converted amounts (≈) assume the structure as drawn.

Experiments:
Format in all cases: functional
Klebsiella pneumoniae [1] = experiment: Antimicrobial activity against beta lactamase KPC-producing Klebsiella pneumoniae isolates by microdilution method
In short: (§1)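 Broth microdilution MICs following CLSI, in cation-adjusted Mueller-Hinton broth, using custom-made panels that include piperacillin-tazobactam. Cephalosporin-clavulanate combinations use clavulanate at a constant 4 mg/liter. Susceptible and resistant categories are assigned by CLSI criteria.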

Klebsiella pneumoniae [2] = experiment: Antimicrobial activity against multidrug-resistant Klebsiella pneumoniae isolates assessed as resistance isolates by microdilution method
In short: as §1, with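 “piperacillin-tazobactam. Tested against 102 multidrug-resistant clinical Klebsiella pneumoniae isolates, a subset of 25 of which produce KPC carbapenemase.” for “piperacillin-tazobactam.”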

Klebsiella pneumoniae [3] = experiment: Antimicrobial activity against beta lactamase KPC-producing Klebsiella pneumoniae isolates assessed as susceptible isolates by microdilution method
In short: (§2)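 Broth microdilution in cation-adjusted Mueller-Hinton broth following CLSI criteria, using customized panels that included piperacillin-tazobactam. MICs were read as the endpoint, and susceptibility was categorized by CLSI criteria.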

Klebsiella pneumoniae [4] = experiment: Antimicrobial activity against beta lactamase KPC-producing Klebsiella pneumoniae isolates assessed as resistance isolates by microdilution method
In short: as §1, with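 “piperacillin-tazobactam. Tested against 102 multidrug-resistant clinical Klebsiella pneumoniae isolates, a subset of 25 of which produce KPC carbapenemase.” for “piperacillin-tazobactam.”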

Klebsiella pneumoniae [5] = experiment: Antimicrobial activity against multidrug-resistant Klebsiella pneumoniae isolates assessed as susceptible isolates by microdilution method
In short: as §1, with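 “piperacillin-tazobactam. Tested against 102 multidrug-resistant clinical Klebsiella pneumoniae isolates, a subset of 25 of which produce KPC carbapenemase.” for “piperacillin-tazobactam.”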

Klebsiella pneumoniae [6] = experiment: Antimicrobial activity against multidrug-resistant Klebsiella pneumoniae isolates by microdilution method
In short: as §1, with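 “piperacillin-tazobactam. Tested against 102 multidrug-resistant clinical Klebsiella pneumoniae isolates, a subset of 25 of which produce KPC carbapenemase.” for “piperacillin-tazobactam.”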

Klebsiella pneumoniae [7] = experiment: Antimicrobial activity against multidrug-resistant Klebsiella pneumoniae isolates assessed as susceptible isolates by microdilution method in presence of beta-lactamase inhibitor Tazobactam
In short: as §1, with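 “piperacillin-tazobactam. Tested against 102 multidrug-resistant clinical Klebsiella pneumoniae isolates, a subset of 25 of which produce KPC carbapenemase.” for “piperacillin-tazobactam.”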

Klebsiella pneumoniae [8] = experiment: Antimicrobial activity against beta lactamase KPC-producing Klebsiella pneumoniae isolates by microdilution method in presence of beta-lactamase inhibitor Tazobactam
In short: as §2, with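 “piperacillin-tazobactam. The 25 clinical KPC-producing K. pneumoniae isolates belong to a set of 102 multidrug-resistant strains.” for “piperacillin-tazobactam.”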

Klebsiella pneumoniae [9] = experiment: Antimicrobial activity against beta lactamase KPC-producing Klebsiella pneumoniae isolates assessed as susceptible isolates by microdilution method in presence of beta-lactamase inhibitor Tazobactam
In short: as §2, with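 “piperacillin-tazobactam. The 25 clinical KPC-producing K. pneumoniae isolates belong to a set of 102 multidrug-resistant strains.” for “piperacillin-tazobactam.”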

Pseudomonas aeruginosa = experiment: Antimicrobial activity against Pseudomonas aeruginosa ATCC 27853 by microdilution method
Klebsiella pneumoniae [10] = experiment: Antimicrobial activity against Klebsiella pneumoniae ATCC 700603 by microdilution method
Escherichia coli = experiment: Antimicrobial activity against Escherichia coli ATCC 25922 by microdilution method

Molecule	MIC50 (Klebsiella pneumoniae [1])	MIC90 (Klebsiella pneumoniae [1])	Activity (Klebsiella pneumoniae [2])	Activity (Klebsiella pneumoniae [3])	Activity (Klebsiella pneumoniae [4])	Activity (Klebsiella pneumoniae [5])	MIC50 (Klebsiella pneumoniae [6])	MIC90 (Klebsiella pneumoniae [6])	Activity (Klebsiella pneumoniae [7])	MIC50 (Klebsiella pneumoniae [8])	MIC90 (Klebsiella pneumoniae [8])	Activity (Klebsiella pneumoniae [9])	MIC (Pseudomonas aeruginosa)	MIC (Klebsiella pneumoniae [10])	MIC (Escherichia coli)
NCC[C@H](O)C(=O)N[C@@H]1C[C@H](N)[C@@H](O[C@H]2O[C@H](CN)[C@@H](O)[C@H](O)[C@H]2O)[C@H](O)[C@H]1O[C@H]1O[C@H](CO)[C@@H](O)[C@H](N)[C@H]1O [AMIKACIN]	32 µg/mL (≈ 54.6 µM)	32 µg/mL (≈ 54.6 µM)	4.9%	48%	0%	78.4%	2 µg/mL (≈ 3.42 µM)	32 µg/mL (≈ 54.6 µM)	–	–	–	–	–	–	–
NCC[C@H](O)C(=O)N[C@@H]1C[C@H](N)[C@@H](O[C@H]2O[C@H](CN)CC[C@H]2N)[C@H](O)[C@H]1O[C@H]1O[C@H](CO)[C@@H](O)[C@H](N)[C@H]1O [ARBEKACIN]	8 µg/mL (≈ 14.5 µM)	16 µg/mL (≈ 29 µM)	–	–	–	–	4 µg/mL (≈ 7.24 µM)	16 µg/mL (≈ 29 µM)	–	–	–	–	–	–	–
CC(C)(O/N=C(\C(=O)N[C@@H]1C(=O)N2C(C(=O)[O-])=C(C[n+]3ccccc3)CS[C@H]12)c1csc(N)n1)C(=O)O [CEFTAZIDIME]	> 32 µg/mL	> 32 µg/mL	–	0%	–	9.8%	> 32 µg/mL	> 32 µg/mL	–	–	–	–	–	–	–
NC[C@@H]1O[C@H](O[C@H]2[C@@H](O)[C@H](O[C@@H]3[C@@H](O)[C@H](N)C[C@H](N)[C@H]3O[C@H]3O[C@H](CN)[C@@H](O)[C@H](O)[C@H]3N)O[C@@H]2CO)[C@H](N)[C@@H](O)[C@@H]1O [FRAMYCETIN]	2 µg/mL (≈ 3.25 µM)	32 µg/mL (≈ 52.1 µM)	–	–	–	–	2 µg/mL (≈ 3.25 µM)	32 µg/mL (≈ 52.1 µM)	–	–	–	–	–	–	–
C[C@@H](O)[C@H]1C(=O)N2C(C(=O)O)=C(SCCNC=N)C[C@H]12 [IMIPENEM ANHYDROUS]	8 µg/mL (≈ 26.7 µM)	> 16 µg/mL	–	12%	–	75.5%	0.5 µg/mL (≈ 1.67 µM)	8 µg/mL (≈ 26.7 µM)	–	–	–	–	–	–	–
CCN1CCN(C(=O)N[C@@H](C(=O)N[C@@H]2C(=O)N3[C@@H]2SC(C)(C)[C@@H]3C(=O)O)c2ccccc2)C(=O)C1=O [PIPERACILLIN]	–	–	–	–	–	–	–	–	38.2%	> 64 µg/mL	> 64 µg/mL	0%	–	–	–
CN[C@@H]1[C@@H](O)[C@@H](O[C@@H]2[C@@H](O)[C@H](O[C@H]3OC(CNCCO)=CC[C@H]3N)[C@@H](N)C[C@H]2NC(=O)[C@@H](O)CCN)OC[C@]1(C)O [PLAZOMICIN]	0.5 µg/mL (≈ 0.844 µM)	1 µg/mL (≈ 1.69 µM)	–	–	–	–	0.5 µg/mL (≈ 0.844 µM)	1 µg/mL (≈ 1.69 µM)	–	–	–	–	4 µg/mL (≈ 6.75 µM)	0.25 µg/mL (≈ 0.422 µM)	0.5 µg/mL (≈ 0.844 µM)
CN(C)c1cc(NC(=O)CNC(C)(C)C)c(O)c2c1C[C@H]1C[C@H]3[C@H](N(C)C)C(O)=C(C(N)=O)C(=O)[C@@]3(O)C(O)=C1C2=O [TIGECYCLINE]	1 µg/mL (≈ 1.71 µM)	2 µg/mL (≈ 3.41 µM)	–	96%	–	90.2%	1 µg/mL (≈ 1.71 µM)	2 µg/mL (≈ 3.41 µM)	–	–	–	–	–	–	–
NC[C@H]1O[C@H](O[C@H]2[C@H](O)[C@@H](O[C@H]3O[C@H](CO)[C@@H](O)[C@H](N)[C@H]3O)[C@H](N)C[C@@H]2N)[C@H](N)C[C@@H]1O [TOBRAMYCIN]	32 µg/mL (≈ 68.4 µM)	≥ 64 µg/mL	76.5%	8%	92%	10.8%	32 µg/mL (≈ 68.4 µM)	–	–	–	–	–	–	–	–
GENTAMICIN	8 µg/mL	16 µg/mL	39.2%	44%	12%	25.5%	8 µg/mL	> 64 µg/mL	–	–	–	–	–	–	–
